Laboratory results published in paper PMC10568112 (Journal of Pharmaceutical Analysis, 2023).
Read-outs that look alike come from different tables or passages of the source.

How the values were obtained:
[1] = test system: gut microbiota (intestinal bacteria incubation system); test: Metabolism of SNZ by intestinal bacteria in vitro; assay type: in vitro ADME, Balb/c mice; details: SNZ 10 μg/mL; for course of metabolite content in intestinal bacteria incubation: 0-2 h
Method in brief: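 Contents of male Balb/c intestine were mixed 1:30 (w/v) in anaerobic medium, kept under N2 and pre-incubated 30 min at 37 °C. Test compound was present at a final 10 μg/mL, and inactivated bacteria medium served as negative control. Shaking at 37 °C, 200 rpm was done in two separate runs: 0, 1, 2, 6, 12 and 24 h, then 0, 15, 30, 60, 90 and 120 min. Parent and metabolite contents were followed over time.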

[2] = Pharmacokinetics after oral SNZ in normal Balb/c mice and pseudo-germfree; assay type: in vivo; details: oral SNZ 109.2 mg/kg; for Cmax / half-life / Tmax: Balb/c, mouse, po, 109.2 mg/kg; for Cmax / half-life / Tmax / AUC(0−t) / AUC(0−∞): plasma, mean
[3] = Pharmacokinetics after oral SNZ in tumor mice and PGF tumor mice; assay type: in vivo, Balb/c mice; details: oral SNZ 109.2 mg/kg
[4] = Tissue distribution after oral SNZ in tumor bearing mice; assay type: in vivo, Balb/c mice; details: 20 min after oral SNZ 109.2 mg/kg; for tissues in which the metabolite is distributed: tumor mice
Method in brief: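 Three tumour-bearing mice per group, conventional or PGF, were fasted overnight and dosed orally at 109.2 mg/kg. After 20 min they were anaesthetised with 20% urethane and PBS-perfused. Organs and tumour were homogenised in 3 volumes of PBS. 100 μL homogenate was mixed with 300 μL methanol containing glipizide (100 ng/mL), vortexed 1 min and centrifuged at 14,000 rpm for 10 min. Supernatant was analysed by HPLC-MS/MS.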

[5] = test system: carboxylesterase of gut microbiota; assay type: in vitro ADME, Balb/c mice; details: for inhibition rate of tyrosol production: 120 min, SNZ 10 μg/mL, vs control group
Method in brief: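 Gut bacteria incubations were set up as for the microbial metabolism assay, with test compound at a final 10 μg/mL. The carboxylesterase inhibitor BNPP was added at 1, 5 or 10 mM; cultures without BNPP served as control. Incubation was at 37 °C for 0, 15, 30, 60, 90 and 120 min. Inhibition of tyrosol production at 120 min was expressed relative to control.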

[6] = tumor mice (column head Normal), plasma, mean
[7] = PK parameters in PGF could not be fitted

course of metabolite content in intestinal bacteria incubation [1] | Cmax ([2]; normal Balb/c mice) | half-life ([2]; t1/2, normal Balb/c mice) | Tmax ([2]; normal Balb/c mice) | AUC(0−t) ([2]; normal Balb/c mice) | AUC(0−∞) ([2]; normal Balb/c mice) | AUC(0−t) [3, 6] | AUC(0−∞) [3, 6] | amount detected in tumor tissue of tumor mice compared with PGF tumor mice [4] | Structure (SMILES) | tissues in which the metabolite is distributed [4] | other results
gradually decreased | 257 ng/mL | 90.8 min | 44 min | 33814.78 µg/L/min | 36004.16 µg/L/min | 22373.93 µg/L/min | 23773.54 µg/L/min | a large amount | OC[C@H]1O[C@@H](OCCc2ccc(O)cc2)[C@H](O)[C@@H](O)[C@@H]1O [Salidroside, salidroside] | liver, kidney, stomach, small intestine, etc. | highest peak concentration of metabolite in intestinal bacteria incubation ([1]; peak at 15 min): 3.29 µg/mL; Cmax ([2]; PGF mice): 82.7 ng/mL; half-life ([2]; t1/2, PGF mice): 14.2 min; Tmax ([2]; PGF mice): 16 min; AUC(0−t) ([2]; PGF mice): 3079.01 µg/L/min; AUC(0−∞) ([2]; PGF mice): 3205.99 µg/L/min; Cmax ([3]; Balb/c, mouse, plasma, po, 109.2 mg/kg, cmax, PGF tumor mice, mean): 75 ng/mL; half-life ([3]; Balb/c, mouse, plasma, po, 109.2 mg/kg, t1/2, PGF tumor mice, mean): 20.4 min; Tmax ([3]; Balb/c, mouse, plasma, po, 109.2 mg/kg, tmax, PGF tumor mice, mean): 18 min; AUC(0−t) ([3]; PGF tumor mice, plasma, mean): 2207.64 µg/L/min; AUC(0−∞) ([3]; PGF tumor mice, plasma, mean): 2452.12 µg/L/min
 |  |  |  |  |  |  |  |  | O=[N+]([O-])c1ccc(OP(=O)(O)Oc2ccc([N+](=O)[O-])cc2)cc1 [BNPP, bis-p-nitrophenyl phosphate] |  | effect on metabolic rate of SNZ by gut microbiota ([5]; BNPP 0, 1, 5 and 10 mM): inhibited in a dose-dependent manner; inhibition rate of tyrosol production ([5]; BNPP 1 mM): 81.5%; inhibition rate of tyrosol production ([5]; BNPP 5 mM): 93.1%; inhibition rate of tyrosol production ([5]; BNPP 10 mM): 100.0%; prolongation of SNZ metabolism compared with control group ([5]; BNPP 10 mM, within 120 min): approximately 60 min
increased gradually with incubation time | 126 ng/mL | 110 min | 36 min | 13158.45 µg/L/min | 13944.89 µg/L/min | 8918.61 µg/L/min | 9833.89 µg/L/min | a large amount | OCCc1ccc(O)cc1 [Tyrosol, tyrosol] | liver, kidney, stomach, small intestine, heart, spleen, lung, colon, and other organs and tissues | plasma concentration in PGF mice compared with normal group [2, 7]: lower than that in the normal group; plasma exposure in tumor mice compared with PGF tumor mice [3, 7]: significantly higher
